Reference: ChEMBL document CHEMBL3297648, “Diterpenoids from the Chinese liverwort Heteroscyphus tener and their antiproliferative effects” (J Nat Prod, 2014)
The source made the active and inactive calls. No cut-off for these calls is given here.

How the values were obtained:
DU-145 [1] = assay: Increase in H2AX protein expression in human DU145 cells at 20 uM after 2 to 48 hrs by western blot analysis; type: functional, cell-based
Procedure, shortened: (§1)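 Cells treated at 20 μM for various times, lysed in RIPA buffer with protease/phosphatase inhibitors, protein quantified by BCA. Equal protein run on 12% SDS-PAGE, transferred to nitrocellulose, blocked 1 h in 5% milk/TBST, primary antibodies overnight at 4 °C, secondary 1:2000 for 45 min, ECL detection on film. GAPDH used as loading control.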

[2] = molecular target: Serine/threonine-protein kinase ATR (Homo sapiens) (UniProt Q13535); assay: Activation of ATR in human PC3 cells assessed as ChK1 phosphorylation at Ser296 at 20 uM after 12 hrs by western blot analysis; type: cell-based; details: PC-3; procedure, shortened: as §1
Chain of Serine/threonine-protein kinase ATR (Homo sapiens) (Q13535 whole entry, looked up): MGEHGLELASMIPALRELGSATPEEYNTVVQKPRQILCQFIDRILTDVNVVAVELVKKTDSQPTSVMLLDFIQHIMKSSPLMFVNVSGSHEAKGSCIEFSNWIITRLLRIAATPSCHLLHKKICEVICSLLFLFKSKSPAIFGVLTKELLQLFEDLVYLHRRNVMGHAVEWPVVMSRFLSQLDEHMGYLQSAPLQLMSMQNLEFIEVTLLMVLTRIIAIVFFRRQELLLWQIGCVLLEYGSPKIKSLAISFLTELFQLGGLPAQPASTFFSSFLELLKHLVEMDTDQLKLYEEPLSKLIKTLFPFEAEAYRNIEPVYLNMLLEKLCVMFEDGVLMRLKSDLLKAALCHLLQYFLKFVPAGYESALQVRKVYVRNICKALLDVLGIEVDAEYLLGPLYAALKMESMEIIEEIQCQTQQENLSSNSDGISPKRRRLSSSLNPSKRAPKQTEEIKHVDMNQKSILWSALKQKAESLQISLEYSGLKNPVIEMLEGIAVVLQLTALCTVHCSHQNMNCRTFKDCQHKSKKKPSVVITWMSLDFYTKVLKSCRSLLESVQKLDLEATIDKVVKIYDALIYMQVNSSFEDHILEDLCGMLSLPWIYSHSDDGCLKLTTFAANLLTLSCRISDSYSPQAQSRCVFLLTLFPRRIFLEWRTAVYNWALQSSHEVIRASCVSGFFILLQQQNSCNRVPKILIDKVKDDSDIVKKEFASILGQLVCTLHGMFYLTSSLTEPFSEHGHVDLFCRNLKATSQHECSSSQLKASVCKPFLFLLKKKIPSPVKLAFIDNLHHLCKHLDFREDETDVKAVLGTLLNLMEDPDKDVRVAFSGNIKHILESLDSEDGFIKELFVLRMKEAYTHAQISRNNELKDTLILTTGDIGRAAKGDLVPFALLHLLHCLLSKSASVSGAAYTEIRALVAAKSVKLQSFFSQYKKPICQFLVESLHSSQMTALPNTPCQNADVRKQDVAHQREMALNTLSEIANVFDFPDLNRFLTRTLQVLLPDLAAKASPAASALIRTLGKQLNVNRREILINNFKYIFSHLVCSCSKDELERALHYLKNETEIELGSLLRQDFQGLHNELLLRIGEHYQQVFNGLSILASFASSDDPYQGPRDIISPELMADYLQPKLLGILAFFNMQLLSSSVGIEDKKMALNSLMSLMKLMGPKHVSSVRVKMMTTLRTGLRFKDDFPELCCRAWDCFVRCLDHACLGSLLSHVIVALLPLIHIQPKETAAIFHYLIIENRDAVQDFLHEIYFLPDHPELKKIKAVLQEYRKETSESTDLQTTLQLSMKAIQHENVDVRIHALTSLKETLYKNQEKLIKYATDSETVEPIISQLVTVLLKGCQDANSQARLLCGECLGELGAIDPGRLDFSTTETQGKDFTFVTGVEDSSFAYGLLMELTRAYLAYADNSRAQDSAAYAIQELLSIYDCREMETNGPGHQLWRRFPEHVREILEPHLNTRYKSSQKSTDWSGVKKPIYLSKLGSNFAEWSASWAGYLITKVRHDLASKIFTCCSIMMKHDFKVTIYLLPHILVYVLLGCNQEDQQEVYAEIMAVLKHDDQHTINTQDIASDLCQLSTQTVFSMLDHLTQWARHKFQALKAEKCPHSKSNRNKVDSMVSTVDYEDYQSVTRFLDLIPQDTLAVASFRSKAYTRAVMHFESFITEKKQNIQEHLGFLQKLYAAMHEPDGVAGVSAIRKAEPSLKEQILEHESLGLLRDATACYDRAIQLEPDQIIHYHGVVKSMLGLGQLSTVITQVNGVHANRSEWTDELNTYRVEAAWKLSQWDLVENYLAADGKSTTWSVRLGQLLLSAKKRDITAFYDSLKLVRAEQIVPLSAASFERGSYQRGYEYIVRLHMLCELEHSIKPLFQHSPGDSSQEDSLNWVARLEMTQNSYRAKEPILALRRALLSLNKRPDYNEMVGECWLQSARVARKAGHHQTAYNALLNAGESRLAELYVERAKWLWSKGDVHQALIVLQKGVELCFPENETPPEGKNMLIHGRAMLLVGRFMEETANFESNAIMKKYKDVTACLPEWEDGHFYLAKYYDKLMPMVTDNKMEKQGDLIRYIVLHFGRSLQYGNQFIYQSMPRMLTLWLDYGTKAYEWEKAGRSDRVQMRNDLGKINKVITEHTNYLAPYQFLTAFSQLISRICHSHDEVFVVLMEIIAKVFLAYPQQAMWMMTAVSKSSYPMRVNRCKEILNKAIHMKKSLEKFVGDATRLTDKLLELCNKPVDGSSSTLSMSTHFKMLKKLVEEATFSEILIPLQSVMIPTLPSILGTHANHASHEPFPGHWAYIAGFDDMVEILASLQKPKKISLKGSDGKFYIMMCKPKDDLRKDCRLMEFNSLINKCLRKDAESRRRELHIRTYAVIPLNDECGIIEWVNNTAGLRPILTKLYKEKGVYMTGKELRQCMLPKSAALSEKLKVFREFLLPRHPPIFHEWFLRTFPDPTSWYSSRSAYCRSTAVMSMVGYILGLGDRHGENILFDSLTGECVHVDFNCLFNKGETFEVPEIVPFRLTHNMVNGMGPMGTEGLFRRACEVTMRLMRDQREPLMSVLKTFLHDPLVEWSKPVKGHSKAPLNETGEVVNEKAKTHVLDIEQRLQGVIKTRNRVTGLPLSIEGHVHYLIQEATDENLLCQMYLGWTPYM

[3] = molecular target: Serine/threonine-protein kinase ATR (Homo sapiens) (UniProt Q13535); assay: Activation of ATR in human DU145 cells assessed as ChK1 phosphorylation at Ser296 at 20 uM after 12 hrs by western blot analysis; type: cell-based; details: DU-145; procedure, shortened: as §1
[4] = Decrease in ChK1 protein expression in human PC3 cells at 20 uM after 2 to 48 hrs by western blot analysis; type: functional, cell-based; details: PC-3; procedure, shortened: as §1
[5] = Decrease in ChK1 protein expression in human DU145 cells at 20 uM after 2 to 48 hrs by western blot analysis; type: functional, cell-based; details: DU-145; procedure, shortened: as §1
[6] = Cell cycle arrest at G0/G1 phase in human PC3 cells after 24 hrs by propidium iodide staining based flow cytometry; type: functional; details: PC-3
A549 = assay: Antiproliferative activity against human A549 cells assessed as inhibition of cell viability after 24 hrs by MTT assay; type: functional, cell-based; details: A549, 24 h
Procedure, shortened: (§2)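 Cells grown to 50–70% confluence (RWPE1 in K-SFM with pituitary extract and EGF; the other lines in RPMI 1640 with 10% FBS), 5% CO2, 37 °C. Treated for 24 h with DMSO vehicle, compounds, or cisplatin as positive control. MTT (5 mg/mL) added for 4 h, formazan dissolved in DMSO, absorbance read at 570 nm. Viability taken relative to untreated cells after blank subtraction, IC50 fitted from % viability, at least three experiments.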

NCI-H446 = assay: Antiproliferative activity against human NCI-H446 cells assessed as inhibition of cell viability after 24 hrs by MTT assay; type: functional, cell-based; details: NCI-H446, 24 h; procedure, shortened: as §2
[7] = Cell cycle arrest in human PC3 cells assessed as accumulation at subG1 phase at 20 uM after 24 hrs by propidium iodide staining based flow cytometry (reference value: 0.13%); type: functional; details: PC-3
DU-145 [8] = assay: Cell cycle arrest in human DU145 cells assessed as accumulation at G0/G1 phase at 10 uM after 24 hrs by propidium iodide staining based flow cytometry (reference value: 63.34%); type: functional
DU-145 [9] = assay: Cell cycle arrest in human DU145 cells assessed as accumulation at S phase at 10 uM after 24 hrs by propidium iodide staining based flow cytometry (reference value: 25.94%); type: functional
DU-145 [10] = assay: Cell cycle arrest in human DU145 cells assessed as accumulation at S phase at 20 uM after 24 hrs by propidium iodide staining based flow cytometry (reference value: 25.94%); type: functional
[11] = Decrease in cyclin D1 protein expression in human PC3 cells by western blot analysis; type: functional, cell-based; details: PC-3, TDE = time-dependent effect
Procedure, shortened: (§3)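 Western blot of cyclin D1, cyclin E, Cdk4 and p21 in PC3 and DU145 lysates. Lysis in RIPA buffer plus protease inhibitors, BCA quantification, 12% SDS-PAGE, nitrocellulose transfer, milk block, primaries overnight at 4 °C, secondary 1:2000 for 45 min, ECL read-out. GAPDH served as loading control.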

[12] = Decrease in Cdk4 protein expression in human PC3 cells after 2 to 48 hrs by western blot analysis; type: functional, cell-based; details: PC-3; procedure, shortened: as §3
PC-3 [13] = assay: Induction of apoptosis in human PC3 cells assessed as late apoptotic cells at 20 uM after 8 hrs by Annexin V-FITC/propidium iodide staining based flow cytometry (reference value: 7.92%); type: functional
Procedure, shortened: (§4)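 Cells seeded in 6-well plates for 24 h, then given 20 μM for the stated times. Cells were trypsinized, PBS-washed, stained with annexin V-FITC/PI, and analysed immediately by flow cytometry. Means ± SD of three independent experiments; Student's t test against untreated control.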

PC-3 [14] = assay: Induction of apoptosis in human PC3 cells assessed as late apoptotic cells at 20 uM after 12 hrs by Annexin V-FITC/propidium iodide staining based flow cytometry (reference value: 7.92%); type: functional; procedure, shortened: as §4
PC-3 [15] = assay: Induction of apoptosis in human PC3 cells assessed as necrotic cells at 20 uM after 24 hrs by Annexin V-FITC/propidium iodide staining based flow cytometry (reference value: 0.98%); type: functional; procedure, shortened: as §4
DU-145 [16] = assay: Induction of apoptosis in human DU145 cells assessed as late apoptotic cells at 20 uM after 4 hrs by Annexin V-FITC/propidium iodide staining based flow cytometry (reference value: 1.53%); type: functional; procedure, shortened: as §4
DU-145 [17] = assay: Induction of apoptosis in human DU145 cells assessed as early apoptotic cells at 20 uM after 8 hrs by Annexin V-FITC/propidium iodide staining based flow cytometry (reference value: 1.60%); type: functional; procedure, shortened: as §4
DU-145 [18] = assay: Induction of apoptosis in human DU145 cells assessed as necrotic cells at 20 uM after 8 hrs by Annexin V-FITC/propidium iodide staining based flow cytometry (reference value: 0.21%); type: functional; procedure, shortened: as §4
DU-145 [19] = assay: Induction of apoptosis in human DU145 cells assessed as necrotic cells at 20 uM after 24 hrs by Annexin V-FITC/propidium iodide staining based flow cytometry (reference value: 0.21%); type: functional; procedure, shortened: as §4
PC-3 [20] = assay: Induction of apoptosis in human PC3 cells assessed as increase in caspase-3 activity using Ac-DEVD-AMC as substrate at 20 uM by fluorometric method; type: functional, cell-based; details: TDE = time-dependent effect
Procedure, shortened: (§5)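 Cells treated with 20 μM for the stated times. Pellets lysed on ice 15 min, spun at 14 000g for 15 min at 4 °C. Supernatant assayed in buffer containing CHAPS, 10% glycerol, 2 mM EDTA, 5 mM DTT for 2 h at 37 °C. Fluorescence read at ex 380/em 440 nm.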

DU-145 [21] = assay: Induction of apoptosis in human DU145 cells assessed as increase in caspase-3 activity using Ac-DEVD-AMC as substrate at 20 uM by fluorometric method; type: functional, cell-based; details: TDE = time-dependent effect; procedure, shortened: as §5
PC-3 [22] = assay: Induction of ROS generation in human PC3 cells at 20 uM after 30 mins to 4 hrs by DCFH-DA staining based flow cytometry; type: functional, cell-based
Procedure, shortened: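 Cells in RPMI 1640 with 10% FBS, 5% CO2, 37 °C, treated at 50−70% confluence (DMSO vehicle). After exposure, cells were loaded with 10 μM DCFH-DA for 30 min at 37 °C, washed, resuspended in PBS, and read at once by flow cytometry. For NAC runs, cells got 5 mM NAC 1 h before compound. ROS reported as ratio relative to untreated control.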

DU-145 [23] = assay: Induction of ROS generation in human DU145 cells at 20 uM measured up to 6 hrs by DCFH-DA staining based flow cytometry; type: functional, cell-based
Procedure, shortened: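 Cells exposed to 20 μM for the indicated times, then loaded with 10 μM DCFH-DA for 30 min at 37 °C. Washed, resuspended in PBS and read at once by flow cytometry. ROS expressed as ratio relative to untreated control.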

PC-3 [24] = assay: Antiproliferative activity against human PC3 cells assessed as inhibition of cell viability at 20 uM pretreated for 1 hr with 5 mM antioxidant NAC measured after 24 hrs by MTT assay; type: functional, cell-based

In the case of `C=C[C@@](C)(O)CC[C@@H]1C(C)=CC[C@@H]2C(C)(C)CCC[C@@]12C`, the Activity (DU-145 [1]) is reported as “inactive”, the Activity [2] is reported as “Active” and the Activity [3] is reported as “Active”. The inhibition [4] was “Active”, the inhibition [5] was “Active” and the Activity [6] was “Dose-dependent effect”. It also gave an IC50 (A549) greater than 40 µM, an IC50 (NCI-H446) of 39.5 µM and an Activity [7] of 2.39%. The Activity (DU-145 [8]) was 67.97%, the Activity (DU-145 [9]) was 21.68% and the Activity (DU-145 [10]) was 8.73%. The inhibition [11] was “tde”, the inhibition [12] was “Active” and the Activity (PC-3 [13]) was 15.29%. For the same compound, the Activity (PC-3 [14]) was 12.66%, the Activity (PC-3 [15]) was 10.21% and the Activity (DU-145 [16]) was 9.26%. It also gave an Activity (DU-145 [17]) of 4.56%, an Activity (DU-145 [18]) of 2.44% and an Activity (DU-145 [19]) of 4.55%. The Activity (PC-3 [20]) was “tde”, the Activity (DU-145 [21]) was “tde” and the Activity (PC-3 [22]) was “Active”. The Activity (DU-145 [23]) was “Active” and the inhibition (PC-3 [24]) was “inactive”.
